An excerpt weighted towards active compounds, which were near 3% of everything screened.
PLC-gamma1 inh: PLC-gamma1 enzyme inhibitors, primary screen, biochemical, fluorescence, purified enzyme | 1-phosphatidylinositol 4,5-bisphosphate phosphodiesterase gamma-1 (Homo sapiens), P19174 | fluorogenic substrate | inhibition, % at 12.2 µM | actives 0.84% (n = 370,000); in the data active means inhibition above about 9.5%
Target sequence (P19174 whole entry, looked up): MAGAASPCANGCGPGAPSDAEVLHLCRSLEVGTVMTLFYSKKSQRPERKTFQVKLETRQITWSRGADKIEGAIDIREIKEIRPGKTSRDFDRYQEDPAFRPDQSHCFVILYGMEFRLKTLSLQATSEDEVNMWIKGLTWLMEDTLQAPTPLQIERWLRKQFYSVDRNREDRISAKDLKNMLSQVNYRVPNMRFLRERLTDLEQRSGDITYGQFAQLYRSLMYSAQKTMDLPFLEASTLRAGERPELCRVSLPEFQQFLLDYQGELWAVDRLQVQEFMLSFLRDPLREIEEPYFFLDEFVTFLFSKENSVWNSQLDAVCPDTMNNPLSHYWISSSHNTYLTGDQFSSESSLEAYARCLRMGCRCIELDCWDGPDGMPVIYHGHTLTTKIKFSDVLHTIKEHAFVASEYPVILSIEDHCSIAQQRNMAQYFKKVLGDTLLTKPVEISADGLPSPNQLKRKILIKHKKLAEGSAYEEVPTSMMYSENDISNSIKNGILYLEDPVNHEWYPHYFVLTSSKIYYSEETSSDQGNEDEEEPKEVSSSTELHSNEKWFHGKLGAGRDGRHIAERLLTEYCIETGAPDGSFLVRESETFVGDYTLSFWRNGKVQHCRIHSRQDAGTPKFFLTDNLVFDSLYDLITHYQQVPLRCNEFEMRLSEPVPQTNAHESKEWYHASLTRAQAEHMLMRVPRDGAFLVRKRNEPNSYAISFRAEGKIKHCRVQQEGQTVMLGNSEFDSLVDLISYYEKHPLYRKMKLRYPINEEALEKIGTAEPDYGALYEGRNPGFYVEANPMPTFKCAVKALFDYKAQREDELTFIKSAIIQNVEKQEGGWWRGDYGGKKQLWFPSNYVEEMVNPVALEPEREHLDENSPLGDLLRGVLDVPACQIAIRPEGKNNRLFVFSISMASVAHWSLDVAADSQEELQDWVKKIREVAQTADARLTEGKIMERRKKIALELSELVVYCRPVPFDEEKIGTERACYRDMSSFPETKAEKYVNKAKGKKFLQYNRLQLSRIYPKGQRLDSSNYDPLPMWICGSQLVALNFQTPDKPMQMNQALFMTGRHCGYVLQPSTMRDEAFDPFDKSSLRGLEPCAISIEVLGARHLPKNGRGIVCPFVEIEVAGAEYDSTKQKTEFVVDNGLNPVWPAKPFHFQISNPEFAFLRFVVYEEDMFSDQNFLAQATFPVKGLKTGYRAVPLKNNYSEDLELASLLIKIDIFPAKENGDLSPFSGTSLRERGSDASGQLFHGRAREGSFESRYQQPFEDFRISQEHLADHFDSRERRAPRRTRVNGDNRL
Tn7 DDE FP: inhibitors of Tn7 peptide binding to fibrin DD(E), primary screen, biochemical, fluorescence polarization, human fibrin, Tn7 probe | inhibition, % at 8.3 µM | actives 0.13% (n = 370,000) | FP displacement of FITC-Tn7 peptide from fibrin DD(E); 0% = median of compound wells per plate | AID 720508, 2013;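 active means inhibition above the mean of compounds falling within the control limits plus 3 SD of them, cut at about 14% in these data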;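 further: 0% = plate median of compound wells and 100% = 10 µM Aha-Tn7 peptide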
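Test system: human clot-derived fibrin DD(E) complex / Quantity: 2 µM final DD(E) protein / Incubation: 10 min plus 3 h, room temperature / Measured by: fluorescence polarization / Benchmarks: high control of 10 µM Aha-Tn7 peptide / Replicates: singlicate testing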
PLC-beta3 inh: human PLC-beta3 inhibitors, primary screen, biochemical, fluorescence; 1-phosphatidylinositol 4,5-bisphosphate phosphodiesterase beta-3 (Homo sapiens), Q01970; Purified PLC-beta3, fluorogenic substrate; inhibition, % at 12.2 µM; actives 0.18% (n = 370,000); AID 720704, 2013;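 further: 0% = median of compound wells on plate and 100% = full blocker control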
KLK7 zymogen act: proKLK7 zymogen activators, primary screen, biochemical, fluorescence intensity; Kallikrein-7 (Homo sapiens), P49862; purified proKLK7, EDANS-DABCYL substrate fluorescence; 100% is mature enzyme control, 0% vehicle; activation, % at 7 µM; actives 0.9% (n = 370,000);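 active means activation above the mean of all tested compounds plus 3 SD, computed per campaign excluding outliers beyond control limits, cut at about 13% in these data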
NRP1-CendR mod: modulators of CendR peptide binding to NRP-1, primary screen, biochemical, fluorescence polarization, uHTS; FAM-RPARPAR peptide binding to NRP-1; actives 0.85% (n = 360,000); inhibition, % at 25 µM; Neuropilin-1 (Homo sapiens), O14786;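 active means inhibition or corrected inhibition above about 18%, plus a signal ratio from 0.5 to 1.5, limit read from the data, passing the limit was not always enough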
Tn6 DDE FP: inhibitors of Tn6 peptide binding to fibrin DD(E), primary screen, biochemical, fluorescence polarization, human fibrin, Tn6 probe. Fibrin DD(E) TRITC-Tn6 fluorescence polarization displacement. inhibition, % at 8.3 µM. actives 0.21% (n = 370,000). AID 720509, 2013;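 active means inhibition above a per-campaign cutoff: mean of compounds within control limits plus 3 SD, cut at about 15% in these data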;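 further: 0% = median of all compound wells on the plate and 100% = blocking peptide control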
PLCgamma1 ctr: PLC-gamma1 enzyme inhibitors, counter-screen for PLC-beta3 inhibitor project, biochemical, fluorescence | shares compounds with PLC-gamma1 inh | purified PLC-gamma1, fluorogenic substrate | inhibition, % at 12.3 µM | actives 3.1% (n = 3,300); in the data active means inhibition above about 9.5%
PLCbeta3 conf: PLC-beta3 inhibitor confirmation, biochemical, fluorescence, purified enzyme; shares compounds with PLC-gamma1 inh; fluorogenic substrate fluorescence; inhibition, % at 12.3 µM; actives 1% (n = 3,300); AID 743261, 2014
The depositor's hits bear a star; x = no result shown. Unless noted, no stated cut-off is given here; in the data, active means inhibition above about 11%; inactive means the rest.

SMILES | PLC-gamma1 inh | Tn7 DDE FP | PLC-beta3 inh | KLK7 zymogen act | NRP1-CendR mod | Tn6 DDE FP | PLCgamma1 ctr | PLCbeta3 conf
COC(=O)c1ccc(S(=O)(=O)N2CCC(NC(=O)CCC3CCCC3)CC2)cc1 | 2 | 2 | 3 | 0 | x | -6 | x | x
O=C(c1ccc(=O)oc1)N1CCOCC1 | -4 | 1 | -18 | 0 | -68 | 2 | x | x
Cc1cccc(-c2noc(C(C)NC(=O)c3ccco3)n2)c1 (configuration not stated) | 13* | 0 | 2 | 0 | 9 | 0 | 4 | -1
c1ccc(-c2nc(C3CCCCC3)c3ccccc3n2)cc1 | 3 | -2 | 4 | 0 | 3 | -1 | x | x
COC(=O)[C@H]1C[C@@]2(N3CCCCC3)c3ccccc3N[C@H]2N1S(=O)(=O)c1ccc([N+](=O)[O-])cc1 | 4 | -3 | 4 | 0 | x | 3 | x | x
O=C(NC(=S)Nc1c(F)cc(F)cc1Br)c1ccc2c(c1)OCCO2 | 13* | 4 | 9 | 0 | -9 | 1 | -5 | -2
Fc1ccc(CSc2ncnc3c2oc2ccccc23)cc1 | 10* | -6 | 4 | 0 | 15 | -5 | -6 | -5
Oc1c(Br)cc(C=Nc2ccc3nc(-c4ccccc4)[nH]c3c2)c(O)c1Br | -381 | -8 | -439 | -12 | x | -6 | x | x
CCc1cccc2c(N=O)c(O)[nH]c12 | 11* | 3 | 1 | 0 | -12 | -4 | -2 | 1
CSc1ccc(C=Nn2c(-c3cc(C)[nH]n3)n[nH]c2=S)cc1 | -5 | 6 | -2 | 0 | x | -4 | x | x
CN1C(=O)[C@@]2(O[C@H]3[C@H]4C=C[C@@H]([C@H]5C(=O)N(Cc6ccccc6)C(=O)[C@@H]45)N3C3=C2C(=O)CC3)c2ccccc21 | 3 | 8 | 14* | 0 | x | 11 | -2 | 2
Cc1nccn1CCOc1ccccc1Cl | 10* | -6 | 1 | 0 | -10 | -7 | -6 | -1
COc1ccc(-c2noc3c2-c2nc(-c4ccc(Br)cc4)sc2CC3)cc1 | 14* | -3 | 3 | -1 | 3 | 6 | -10 | -7
O=C(O)c1ccccc1-c1nc2ccccc2c(=O)[nH]1 | 9.9* | -2 | 6 | 0 | -7 | 1 | 2 | 0
CCOC(=O)C1(C)CCN1C(=O)c1ccc(C)cc1 (configuration not stated) | 9.8* | -7 | 16* | 0 | 0 | 3 | -2 | 2
COc1ccc(C(=O)N2CCCCC2c2cc(C(=O)Nc3ccc(OC)cc3C)no2)cc1 (configuration not stated) | 1 | 5 | 0 | 0 | -3 | -1 | x | x
CN(CCOC(=O)c1cc2ccccc2o1)C1CN(Cc2cn(Cc3ccccc3F)nn2)S(=O)(=O)C1 (configuration not stated) | -4 | 4 | 2 | 0 | x | 3 | x | x
CCCCNC(=O)N1CCN(C(=O)c2ccco2)CC1 | 4 | 5 | 4 | 0 | 4 | 8 | x | x
Cc1ccc(S(=O)(=O)CCC(=O)N(CCCN2CCOCC2)c2nc3ccccc3s2)cc1 | 13* | 2 | 0 | 0 | 3 | 7 | -6 | -7
CN(CCOC(=O)c1occ2ccccc12)C1CN(Cc2cn(Cc3ccccc3Cl)nn2)S(=O)(=O)C1 (configuration not stated) | -1 | 0 | 2 | 1 | x | -2 | x | x
Fc1ccccc1NC(=S)N1CCN(c2ccccn2)CC1 | 10* | -10 | 8 | 0 | -2 | 6 | -7 | -1
COC(=O)[C@]12CCCCC=C1N(Cc1ccc(OC)cc1)C(=O)[C@@H]2CC(=O)NCc1cccc(C(F)(F)F)c1 | 1 | -2 | -3 | 0 | x | -4 | x | x
Cc1cc(C(=O)NC(=S)Nc2cccc(C(=O)O)c2C)ccc1[N+](=O)[O-] | 9.8* | -3 | 5 | 0 | -3 | -6 | 4 | 1
O=C(CSc1nnc(-c2ccccn2)n1Cc1ccco1)Nc1ccc(Oc2ccccc2)cc1 | 11* | -10 | 3 | 0 | x | -4 | -5 | -2
O=C(CSc1nnc(COc2ccc(Cl)cc2)n1Cc1ccco1)Nc1ccc2c(c1)OCO2 | 2 | -2 | 2 | 0 | x | 6 | x | x
SMILES | PLC-gamma1 inh | Tn7 DDE FP | PLC-beta3 inh | KLK7 zymogen act | NRP1-CendR mod | Tn6 DDE FP | PLCgamma1 ctr | PLCbeta3 conf
CCOP(=O)(c1ccc(N(C)C)cc1)C(O)c1ccccc1 (configuration not stated) | 1 | 0 | 0 | 0 | -2 | 0 | x | x
COc1ccccc1C(=O)N1CCCC(c2nc(-c3cccs3)no2)C1 (configuration not stated) | -2 | 1 | 0 | 0 | x | 1 | x | x
CCn1c(SCC(=O)c2ccc(-c3ccccc3)cc2)nnc1-c1ccc(C(C)(C)C)cc1 | 1 | -2 | 1 | 0 | x | -4 | x | x
CCCC(=O)OC12CCCN(C1)/C(=C/c1ccccc1)C2 (configuration not stated) | 0 | -5 | -5 | 0 | x | -3 | x | x
Cc1noc(C(=O)Nc2cccnc2)c1Cl | 12* | 4 | 4 | 1 | 2 | -1 | -6 | -4
C(=NOCc1ccccc1)c1ccncc1 | 10* | -6 | 5 | -1 | 12 | -4 | -1 | 1
COC(=O)CCC(C)C1CCC2C3CCC4CC(O)CCC4(C)C3=CC(=O)C12C (configuration not stated) | 2 | -3 | 11* | 1 | 6 | -2 | -4 | -3
CN(Cc1ccccc1)S(=O)(=O)c1ccc2c(c1)OCCO2 | 0 | 5 | 1 | 0 | -14 | -3 | x | x
CC(C)C(NC(=O)[C@H](Cc1ccccc1)NC(=O)OCc1ccccc1)P(=O)(O)OC(Cc1ccccc1)C(=O)O (some centres not stated) | 5 | 5 | 1 | x | x | 6 | x | x
O=C(c1ccc([N+](=O)[O-])cc1)N1CCOC12CCN(c1ncc(C(F)(F)F)cc1Cl)CC2 | 11* | -2 | 9 | 0 | -4 | 1 | 3 | 1
CC(=O)c1cnc2sccn2c1=O | 14* | 1 | 11 | 0 | 2 | 7 | -5 | -2
CC(OC(=O)CCCCCN=C1NS(=O)(=O)c2ccccc21)C(=O)Nc1cc(Cl)cc(Cl)c1 (configuration not stated) | 9.7* | -4 | 6 | 1 | 3 | -5 | 1 | 0
C[C@H](NC(=O)c1ccc(Br)cc1)C(=O)NCc1ccc(S(N)(=O)=O)cc1 | 9.6* | 1 | 6 | 1 | 7 | 4 | -2 | -3

Compound activity from PubChem BioAssay.
